Assay results gathered from unrelated publications.
Protocols differ between the studies behind these lines.
Target: Cytochrome P450 3A4 (CYP3A4, Homo sapiens, UniProt P08684)
Read-out: enzyme activity
Mode: inhibitor

`CCCCC1=NC2(CCCC2)C(=O)N1Cc1ccc(-c2ccccc2S(=O)(=O)Nc2noc(C)c2C)c(COCC)c1` has a Ki of 6330 nM.
The IC50 of `CC1=CC(=O)C(C(C)C)=CC1=O` is reported as 1200 nM (fluorescence; pH 7.4).
With `COc1ccc2c(Cc3ccccc3F)c3[n+](cc2c1OC)CCc1cc2c(cc1-3)OCO2` the IC50 was 800 nM.
The IC50 of `CCc1cc(/C(C)=N/OCc2ccc(C3CCCCC3)c(C(F)(F)F)c2)ccc1CN1CC(C(=O)O)C1` is reported as 600 nM (human, liver microsomes; 20 min, testosterone probe).
`O=C(NCCN1CCCC1)c1cc(-c2ccc(CN3CCOCC3)cc2)nc2ccc(F)cc12` gave an IC50 of > 100000 nM (human, liver microsomes; midazolam probe).
`Nc1nc(N)c2nc(C(=O)NCc3cccc(C(F)(F)F)c3)cnc2n1` gave an IC50 of 13800 nM (luciferase).
With `COc1ccc2c(Cc3ccccc3F)c3n(c(=O)c2c1OC)CCc1cc2c(cc1-3)OCO2` the IC50 was 2700 nM.
With `COc1ccn2c(Nc3ccccc3F)c(-c3ccncn3)nc2c1` the IC50 was 270 nM.
`COC(=O)C1CCN(C(=O)c2ccc(SCc3cnc4nc(N)nc(N)c4n3)nc2)CC1` gave an IC50 of 11700 nM (luciferase).
With `Cc1ccc2nc(-c3ccccc3)c(CNc3ccc(F)cc3)n2c1` the IC50 was 270 nM.
`Nc1nc(N)c2nc(CNc3ccc(C(=O)c4ccccc4)cc3)cnc2n1` has an IC50 of 43700 nM (luciferase).
`COc1cc2c(c(OC)c1OC)-c1c(cc3c(c1OC)OCO3)C[C@H](C)[C@](C)(O)[C@H]2OC(=O)c1ccccc1` gave an IC50 of 140 nM (15 min, pH 7.4).
